The structures appear in SMILES notation. Active and inactive are the calls of the source.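 How the source made its calls: active means IC50 at or below 10 µM; inactive means IC50 above 10 µM.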

This assay deals with CHO-S GAL4-VP16 UAS luciferase reporter, luminescence. Nature of the assay: GAL4-VP16 UAS luciferase reporter inhibitors, late-stage follow-up, counter-screen for NR2E3 agonist project, luminescence, CHO-S cells (AID 651846). The procedure, abridged: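 System: CHO-S cells transiently co-transfected with GAL4 DBD–VP16 fusion plus UAS pGL4.31 luciferase; incubation: compound exposure 24 h at 37 °C, 16 h post-transfection; measured by: luciferase luminescence with One-Glo reagent, 10 min at room temperature; compound dosing: dose-response concentration series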
For orientation: Reporter assays use an easily measured gene product as a stand-in for the process of interest.
The term IC50 denotes the concentration at which inhibition is half-maximal. Turning to `COc1ccc(S(=O)(=O)N2CCCCC2)cc1NC(=S)Nc1cccc(Cl)c1C`, the IC50 is > 39.8 µM (inactive). With `O=c1cc(N2CCN(c3cccc(Cl)c3)CC2)[nH]c(=O)n1C1CCCCC1` the figure was > 39.8 µM (inactive); with `O=C(CSc1nnnn1-c1ccc(O)cc1)Nc1ccc(N2CCOCC2)c(Cl)c1`, > 39.8 µM (inactive).

For `Cc1cccc(C(=O)N[C@H](C(=O)Nc2ncc(C)s2)C(C)C)c1`, the IC50 was > 39.8 µM (inactive). As for `NC(=O)c1nn(-c2ccccc2)nc1NC(=O)CSc1nnnn1-c1ccc(Cl)cc1`, the IC50 was > 39.8 µM (inactive). With `COc1ccc(NC2c3ccccc3C(=O)N2Cc2ccccc2Cl)cc1OC` (stereo unspecified) the figure was > 39.8 µM (inactive); with `COc1cc2nc(CN3CC=C(c4ccccc4)CC3)[nH]c(=O)c2cc1OC`, > 39.8 µM (inactive). As to `COc1ccc(S(=O)(=O)N2CCCCC2)cc1NC(=S)Nc1ccccc1`, the IC50 was > 39.8 µM (inactive). As to `COc1cccc(N2CCN(c3nc(-c4ccccc4C)cc(=O)[nH]3)CC2)c1`, the IC50 was > 39.8 µM (inactive). Regarding `COc1ccc2c(CC(=O)Nc3ncc(C)s3)coc2c1`, the IC50 was > 39.8 µM (inactive). The figure for `Cc1cnc(NC(=O)Cc2ccc(Br)cc2)s1` is > 39.8 µM (inactive); for `O=c1c(Cl)c(N2CCN(c3ccc(F)cc3)CC2)cnn1C12CC3CC(CC(C3)C1)C2` it is > 39.8 µM (inactive). For `Cc1cc(C)cc(NC(=O)CCc2nc3sc4c(c3c(=O)[nH]2)CCCC4)c1`, the IC50 is > 39.8 µM (inactive). As for `O=C(CSc1nnnn1-c1ccc2c(c1)OCCO2)Nc1nc2c(s1)CCCC2`, the IC50 is > 39.8 µM (inactive). With `COc1ccc(OC)c(NC(=O)CSc2nnnn2-c2ccc3c(c2)OCO3)c1` the figure was > 39.8 µM (inactive); with `Cc1ccc(-c2nc(NC(=O)CSc3nnnn3-c3ccccc3)ns2)cc1`, > 39.8 µM (inactive); with `Cc1ccc(NC(=O)CSc2nnnn2-c2ccc3c(c2)OCO3)cc1C`, > 39.8 µM (inactive). With `Cc1cnc(NC(=O)CCCc2nc3ccccc3s2)s1`, the IC50 was > 39.8 µM (inactive).

`COc1cccc(NC(=O)CSc2nc3ncc(Br)cc3[nH]2)c1`: the IC50 was > 39.8 µM (inactive).

On to `Cc1cccc(OCCCC(=O)Nc2nc3ccccc3[nH]2)c1`, for which the IC50 was > 39.8 µM (inactive). Consider `Cc1ccc(CN2CC(C(=O)Nc3ncc(C)s3)CC2=O)cc1` (stereo unspecified), for which the IC50 was > 39.8 µM (inactive). For the compound `Cc1cnc(NC(=O)C2CC(=O)N(c3ccc4c(c3)OCCO4)C2)s1` (stereo unspecified), the IC50 is > 39.8 µM (inactive). `Cc1onc(-c2ccccc2Cl)c1C(=O)Nc1nc2c(s1)CCCC2`: the IC50 was > 39.8 µM (inactive). With `O=C(O)CC1(CC(=O)Nc2cc(C(F)(F)F)cc(C(F)(F)F)c2)CCCCC1` the figure was 7.72 µM. Regarding `Cc1ccnc(NC(=O)CSc2cc(=O)n(C)c3ccccc23)c1`, the IC50 was > 39.8 µM (inactive). Regarding `O=C(Nc1cccc(NC(=O)c2c(F)cccc2F)n1)c1c(F)cccc1F`, the IC50 is > 39.8 µM (inactive).

(Values after PubChem BioAssay AID651846 (The Scripps Research Institute Molecular Screening Center, 2012).)
